Results on 3 molecules are retold here after ChEMBL document CHEMBL1153602, “Photochemical electrocyclisation of 3-vinylindoles to pyrido[2,3-a]-, pyrido[4,3-a]- and thieno[2,3-a]-carbazoles: design, synthesis, DNA binding and antitumor cell cytotoxicity” (2009).

The target in assay [1] is DNA topoisomerase 2-alpha (Homo sapiens) (UniProt P11388). Briefly: Inhibition of human topoisomerase 2-mediated DNA relaxation assessed as double stranded break form by agarose gel electrophoresis. An outline of the steps: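 Supercoiled pUC19 (130 ng) with compound at 20 or 50 µM, or etoposide as control, was incubated with human topoisomerase II (4 units) for 45 min at 37 °C in cleavage buffer. The reaction was stopped with 0.25% SDS plus proteinase K for 30 min at 50 °C. DNA forms were separated on 1% agarose containing ethidium bromide in TBE.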
Sequence of DNA topoisomerase 2-alpha (Homo sapiens) (P11388 whole entry): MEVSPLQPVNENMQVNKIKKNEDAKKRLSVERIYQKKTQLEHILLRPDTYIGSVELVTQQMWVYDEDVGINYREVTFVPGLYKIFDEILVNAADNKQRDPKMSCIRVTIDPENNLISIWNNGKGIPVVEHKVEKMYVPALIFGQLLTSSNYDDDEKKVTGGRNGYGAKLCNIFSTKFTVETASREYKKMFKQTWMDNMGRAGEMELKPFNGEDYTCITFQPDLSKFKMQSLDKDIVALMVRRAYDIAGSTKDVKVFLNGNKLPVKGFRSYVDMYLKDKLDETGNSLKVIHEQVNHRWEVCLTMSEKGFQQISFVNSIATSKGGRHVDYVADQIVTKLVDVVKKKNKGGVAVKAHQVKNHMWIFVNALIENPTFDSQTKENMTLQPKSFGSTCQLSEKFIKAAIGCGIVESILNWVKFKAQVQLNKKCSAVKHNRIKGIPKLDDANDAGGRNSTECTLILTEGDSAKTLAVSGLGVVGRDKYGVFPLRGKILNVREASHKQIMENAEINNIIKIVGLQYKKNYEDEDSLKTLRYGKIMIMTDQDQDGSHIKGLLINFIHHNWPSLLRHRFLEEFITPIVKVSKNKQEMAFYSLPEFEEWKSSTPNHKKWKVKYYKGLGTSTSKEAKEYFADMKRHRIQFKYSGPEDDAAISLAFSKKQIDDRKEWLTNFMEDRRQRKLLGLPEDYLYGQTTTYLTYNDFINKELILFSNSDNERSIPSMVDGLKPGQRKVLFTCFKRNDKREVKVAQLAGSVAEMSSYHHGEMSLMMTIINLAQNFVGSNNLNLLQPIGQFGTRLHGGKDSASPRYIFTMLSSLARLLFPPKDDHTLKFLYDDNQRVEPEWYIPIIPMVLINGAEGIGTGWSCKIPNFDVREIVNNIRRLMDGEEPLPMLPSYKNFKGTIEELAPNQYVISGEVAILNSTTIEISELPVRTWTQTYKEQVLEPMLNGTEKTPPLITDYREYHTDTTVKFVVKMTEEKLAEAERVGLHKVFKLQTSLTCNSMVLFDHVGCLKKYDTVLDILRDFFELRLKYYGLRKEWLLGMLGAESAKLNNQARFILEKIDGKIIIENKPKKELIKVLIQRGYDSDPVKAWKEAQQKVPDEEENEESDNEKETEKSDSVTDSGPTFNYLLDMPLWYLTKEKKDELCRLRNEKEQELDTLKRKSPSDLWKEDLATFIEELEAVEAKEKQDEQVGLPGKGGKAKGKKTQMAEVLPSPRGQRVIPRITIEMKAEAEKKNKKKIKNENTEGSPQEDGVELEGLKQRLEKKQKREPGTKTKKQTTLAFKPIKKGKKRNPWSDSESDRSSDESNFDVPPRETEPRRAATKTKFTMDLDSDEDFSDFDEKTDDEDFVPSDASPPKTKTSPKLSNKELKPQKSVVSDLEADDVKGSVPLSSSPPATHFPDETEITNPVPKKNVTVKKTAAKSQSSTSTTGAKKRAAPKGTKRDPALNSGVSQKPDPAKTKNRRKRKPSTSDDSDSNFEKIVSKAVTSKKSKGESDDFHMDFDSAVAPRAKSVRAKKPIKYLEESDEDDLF

The target of assay [2] is T1, DNA topoisomerase 1 (Homo sapiens) (UniProt P11387).
T1 sequence (whole entry): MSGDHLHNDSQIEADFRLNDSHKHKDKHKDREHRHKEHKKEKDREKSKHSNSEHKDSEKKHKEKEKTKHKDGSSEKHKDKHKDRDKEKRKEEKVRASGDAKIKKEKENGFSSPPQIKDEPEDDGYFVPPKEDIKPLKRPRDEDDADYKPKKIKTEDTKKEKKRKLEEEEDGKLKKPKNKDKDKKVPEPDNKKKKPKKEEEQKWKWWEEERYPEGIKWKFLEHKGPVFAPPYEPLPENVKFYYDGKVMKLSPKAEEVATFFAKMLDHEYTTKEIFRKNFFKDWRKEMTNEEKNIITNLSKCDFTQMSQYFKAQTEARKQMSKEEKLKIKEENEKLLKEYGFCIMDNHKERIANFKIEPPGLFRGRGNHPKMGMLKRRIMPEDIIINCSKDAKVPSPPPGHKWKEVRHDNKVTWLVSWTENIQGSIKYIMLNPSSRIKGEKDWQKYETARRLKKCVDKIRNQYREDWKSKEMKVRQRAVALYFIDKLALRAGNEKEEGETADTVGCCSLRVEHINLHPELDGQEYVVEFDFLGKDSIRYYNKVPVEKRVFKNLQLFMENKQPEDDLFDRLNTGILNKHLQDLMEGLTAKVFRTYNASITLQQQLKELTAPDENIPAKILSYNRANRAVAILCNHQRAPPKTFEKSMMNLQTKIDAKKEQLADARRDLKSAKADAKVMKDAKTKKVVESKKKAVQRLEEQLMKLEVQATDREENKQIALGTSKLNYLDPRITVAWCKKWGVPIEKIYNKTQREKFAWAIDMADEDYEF
The assay can be described thus: Inhibition of human topoisomerase 1-mediated DNA relaxation assessed as lack of nicking form by agarose gel electrophoresis. An outline of the steps: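 Supercoiled pUC19 (130 ng) was pre-incubated with compound at graded concentrations, or 20 or 50 µM in the cleavage assay. Human topoisomerase I (4 units) was then added for 45 min at 37 °C in 50 mM Tris pH 7.8, 50 mM KCl, 10 mM MgCl2, 1 mM DTT, 1 mM EDTA, 1 mM ATP. Camptothecin (20 µM) served as control. Samples ran on 1% agarose for 2 h at 120 V in TBE, with ethidium bromide either post-stained (relaxation) or included in the gel (cleavage).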

The test system of assay [3] is Nucleic Acid. Briefly: Binding affinity to poly(dA).poly(dT) duplex DNA assessed as change in thermal melting temperature at compound to DNA ratio of 0.25 by UV-vis spectroscopy. Format: nucleic-acid assay.
For assay [4], the system named is Calf thymus DNA. The assay can be described thus: Binding affinity to calf thymus DNA assessed as change in melting temperature at a compound to DNA molar ratio of 0.5 by UV-vis spectroscopy. Format: nucleic-acid assay. The settings on record: Bos taurus. The essentials: (§1)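 UV absorbance of DNA at 260 nm recorded every minute from 20 to 100 °C, ramping 1 °C/min in a thermostated quartz cell. Tm is taken as the midpoint of the hyperchromic transition. ΔTm = Tm(DNA+drug) − Tm(DNA alone). Calf-thymus DNA or poly(dAdT)2 was used at DNA/drug ratios from 0.1 to 1.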

Assay [5] has as its system Calf thymus DNA. Briefly: Binding affinity to calf thymus DNA assessed as change in melting temperature at a compound to DNA molar ratio of 0.25 by UV-vis spectroscopy. The settings on record: Bos taurus. The format is nucleic-acid assay. An outline of the steps:
as §1

Assay [6] has as its system Nucleic Acid. The assay can be described thus: Binding affinity to poly(dA).poly(dT) duplex DNA assessed as change in thermal melting temperature at compound to DNA ratio of 0.5 by UV-vis spectroscopy. The format is nucleic-acid assay.
Assay [7] concerns Nucleic Acid. The assay can be described thus: Binding affinity to poly(dA).poly(dT) duplex DNA assessed as change in thermal melting temperature at compound to DNA ratio of 0.1 by UV-vis spectroscopy. The format is nucleic-acid assay.
Assay [8] concerns Nucleic Acid. Briefly: Binding affinity to pBS 117bp DNA by DnaseI footprinting assay. Format: nucleic-acid assay. The essentials:
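Ligand and fragment were pre-incubated 15 min at 37 °C, then digested with DNase I at 0.001 unit/ml in 20 mM NaCl, 2 mM MgCl2, 2 mM MnCl2, pH 7.3. Products were resolved on a denaturing 8% polyacrylamide/8 M urea gel, with a G-track marker.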

Assay [9] relates to Calf thymus DNA. Briefly: Binding affinity to calf thymus DNA assessed as change in melting temperature at a compound to DNA molar ratio of 0.1 by UV-vis spectroscopy. The format is nucleic-acid assay. As to conditions: Bos taurus. An outline of the steps: as §1
Assay [10] deals with Nucleic Acid. Briefly: Binding affinity to poly(dA).poly(dT) duplex DNA assessed as change in thermal melting temperature at compound to DNA ratio of 1 by UV-vis spectroscopy. Format: nucleic-acid assay.
In assay [11] the test system is Calf thymus DNA. The assay can be described thus: Binding affinity to calf thymus DNA assessed as change in melting temperature at a compound to DNA molar ratio of 1 by UV-vis spectroscopy. The format is nucleic-acid assay. The settings on record: Bos taurus. An outline of the steps:
as §1

Activity calls are given as the source filed them. The calls are words filed in the database; no cut-off is given here.

The term ΔTm denotes the change in melting temperature against a reference sample.

Regarding `COc1cc([C@@H]2c3cc4c(cc3[C@@H](O[C@@H]3O[C@@H]5CO[C@@H](C)O[C@H]5[C@H](O)[C@H]3O)[C@H]3COC(=O)[C@H]23)OCO4)cc(OC)c1O`, in assay [1], the outcome was Active.

`CC[C@@]1(O)C(=O)OCc2c1cc1n(c2=O)Cc2cc3ccccc3nc2-1`: the result in assay [2] was Active.

With `O=C(NCCCN1CCOCC1)c1cc2c3cccc(Cl)c3[nH]c2c2ncccc12`, the shift in melting temperature (ΔTm) in the assay with Nucleic Acid [3] came to 3.9 °C; with Calf thymus DNA [4], 0.4 °C; in the assay with Calf thymus DNA [5], 0.7 °C; in the assay with Nucleic Acid [6], 5.3 °C; in the assay on Nucleic Acid [7] it was 2.1 °C; with Calf thymus DNA [9], 0 °C. Also, the values for the ΔTm in the assay on Nucleic Acid [10] and in the assay with Calf thymus DNA [11] were 5.3 °C and 0.6 °C, respectively. The outcome in the assay with Nucleic Acid [8] was inactive.
